Each block holds one compound with its values, some of them ahead of it. Square brackets hold non-standard residues; d marks the D form. Peptide text beside a SMILES is read from it. Aib = CC(C)(N)C(=O)O
Columns and labels:
[1] = target: T1, Neuropeptide S receptor (Mus musculus) (UniProt Q8BZP8); experiment: Agonist activity at mouse recombinant NPSR expressed in HEK293 cells assessed as calcium mobilization relative to baseline; type: functional, cell-based
T1 sequence (whole entry): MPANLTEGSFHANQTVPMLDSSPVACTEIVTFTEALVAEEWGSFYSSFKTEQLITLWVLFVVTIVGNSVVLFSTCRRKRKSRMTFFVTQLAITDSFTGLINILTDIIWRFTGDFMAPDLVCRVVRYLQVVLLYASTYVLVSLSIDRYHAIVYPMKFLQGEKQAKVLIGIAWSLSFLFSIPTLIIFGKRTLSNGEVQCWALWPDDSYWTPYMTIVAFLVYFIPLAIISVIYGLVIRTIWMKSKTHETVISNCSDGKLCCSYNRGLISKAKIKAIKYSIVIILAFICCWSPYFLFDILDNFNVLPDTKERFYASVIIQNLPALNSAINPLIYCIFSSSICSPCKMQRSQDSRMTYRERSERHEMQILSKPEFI
How it was run: (§1)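 HEK293 cells stably expressing mouse NPSR, grown in DMEM/10% FBS/2 mM glutamine/hygromycin at 37 °C, 5% CO2. Seeded 50,000 cells/well on poly-D-lysine; next day loaded 30 min at 37 °C with 3 µM Fluo-4 AM, 2.5 mM probenecid, 0.01% pluronic acid. Read in HBSS/20 mM HEPES/probenecid/Brilliant Black at ≈22 °C on FlexStation; peak fluorescence change as % baseline; logistic fit; ≥4 experiments in duplicate.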

Neuropeptide S receptor = target: T2, Neuropeptide S receptor (Mus musculus, UniProt Q8BZP8); experiment: Agonist activity at mouse recombinant NPSR expressed in HEK293 cells assessed as calcium mobilization; type: functional, cell-based; how it was run: as §1
T2 sequence (Q8BZP8 whole entry): T1 sequence (whole entry)

SMILES: CSCC[C@H](NC(=O)CNC(=O)[C@@H](NC(=O)CNC(=O)[C@@H](NC(=O)CNC(=O)[C@H](CC(N)=O)NC(=O)[C@H](CCCNC(=N)N)NC(=O)[C@H](Cc1ccccc1)NC(=O)[C@H](C)N)C(C)C)[C@@H](C)O)C(=O)N[C@@H](CCCCN)C(=O)N[C@@H](CCCCN)C(=O)N[C@H](C(=O)N[C@@H](CO)C(=O)N[C@@H](Cc1ccccc1)C(=O)N[C@@H](CCC(N)=O)C(=O)N[C@@H](CCCNC(=N)N)C(=O)N[C@@H](C)C(=O)N[C@@H](CCCCN)C(=O)N[C@@H](CO)C(=O)O)[C@@H](C)O (H-AFRNGVGTGMKKTSFQRAKS-OH)
Emax [1]: 182%
EC50 (Neuropeptide S receptor): 26.3 nM

SMILES: CSCC[C@H](NC(=O)[C@H](C)NC(=O)[C@@H](NC(=O)[C@H](C)NC(=O)[C@@H](NC(=O)CNC(=O)[C@H](CC(N)=O)NC(=O)[C@H](CCCNC(=N)N)NC(=O)[C@H](Cc1ccccc1)NC(=O)[C@@H](N)CO)C(C)C)[C@@H](C)O)C(=O)N[C@@H](CCCCN)C(=O)N[C@@H](CCCCN)C(=O)N[C@@H](C)C(=O)N[C@@H](CO)C(=O)N[C@@H](Cc1ccccc1)C(=O)N[C@@H](CCC(N)=O)C(=O)N[C@@H](CCCNC(=N)N)C(=O)N[C@@H](C)C(=O)N[C@@H](CCCCN)C(=O)N[C@@H](CO)C(=O)O (H-SFRNGVATAMKKASFQRAKS-OH)
Emax [1]: 69%

SMILES: CSCC[C@H](NC(=O)CNC(=O)[C@@H](NC(=O)CNC(=O)[C@@H](NC(=O)[C@@H](C)NC(=O)[C@H](CC(N)=O)NC(=O)[C@H](CCCNC(=N)N)NC(=O)[C@H](Cc1ccccc1)NC(=O)[C@@H](N)CO)C(C)C)[C@@H](C)O)C(=O)N[C@@H](CCCCN)C(=O)N[C@@H](CCCCN)C(=O)N[C@H](C(=O)N[C@@H](CO)C(=O)N[C@@H](Cc1ccccc1)C(=O)N[C@@H](CCC(N)=O)C(=O)N[C@@H](CCCNC(=N)N)C(=O)N[C@@H](C)C(=O)N[C@@H](CCCCN)C(=O)N[C@@H](CO)C(=O)O)[C@@H](C)O (H-SFRN[dA]VGTGMKKTSFQRAKS-OH)
Emax [1]: 90%
EC50 (Neuropeptide S receptor): 28.2 nM

SMILES: CSCC[C@H](NC(=O)CNC(=O)[C@@H](NC(=O)C(C)(C)NC(=O)[C@@H](NC(=O)CNC(=O)[C@H](CC(N)=O)NC(=O)[C@H](CCCNC(=N)N)NC(=O)[C@H](Cc1ccccc1)NC(=O)[C@@H](N)CO)C(C)C)[C@@H](C)O)C(=O)N[C@@H](CCCCN)C(=O)N[C@@H](CCCCN)C(=O)N[C@H](C(=O)N[C@@H](CO)C(=O)N[C@@H](Cc1ccccc1)C(=O)N[C@@H](CCC(N)=O)C(=O)N[C@@H](CCCNC(=N)N)C(=O)N[C@@H](C)C(=O)N[C@@H](CCCCN)C(=O)N[C@@H](CO)C(=O)O)[C@@H](C)O (H-SFRNGV[Aib]TGMKKTSFQRAKS-OH)
Emax [1]: 14%

SMILES: CSCC[C@H](NC(=O)CNC(=O)[C@@H](NC(=O)[C@H](C)NC(=O)[C@@H](NC(=O)CNC(=O)[C@H](CC(N)=O)NC(=O)[C@H](CCCNC(=N)N)NC(=O)[C@H](Cc1ccccc1)NC(=O)[C@@H](N)CO)C(C)C)[C@@H](C)O)C(=O)N[C@@H](CCCCN)C(=O)N[C@@H](CCCCN)C(=O)N[C@H](C(=O)N[C@@H](CO)C(=O)N[C@@H](Cc1ccccc1)C(=O)N[C@@H](CCC(N)=O)C(=O)N[C@@H](CCCNC(=N)N)C(=O)N[C@@H](C)C(=O)N[C@@H](CCCCN)C(=O)N[C@@H](CO)C(=O)O)[C@@H](C)O
Emax [1]: 129%

SMILES: CSCC[C@H](NC(=O)CNC(=O)[C@@H](NC(=O)CNC(=O)[C@@H](NC(=O)CNC(=O)[C@@H]1CCCN1C(=O)[C@H](CCCNC(=N)N)NC(=O)[C@H](Cc1ccccc1)NC(=O)[C@@H](N)CO)C(C)C)[C@@H](C)O)C(=O)N[C@@H](CCCCN)C(=O)N[C@@H](CCCCN)C(=O)N[C@H](C(=O)N[C@@H](CO)C(=O)N[C@@H](Cc1ccccc1)C(=O)N[C@@H](CCC(N)=O)C(=O)N[C@@H](CCCNC(=N)N)C(=O)N[C@@H](C)C(=O)N[C@@H](CCCCN)C(=O)N[C@@H](CO)C(=O)O)[C@@H](C)O (H-SFRPGVGTGMKKTSFQRAKS-OH)
EC50 (Neuropeptide S receptor): 158 nM

More lines, now with the values ahead:

Emax [1]: 178%
EC50 (Neuropeptide S receptor): 24.5 nM
SMILES: CSCC[C@H](NC(=O)CNC(=O)[C@@H](NC(=O)CNC(=O)[C@@H](NC(=O)[C@H](C)NC(=O)[C@H](CC(N)=O)NC(=O)[C@H](CCCNC(=N)N)NC(=O)[C@H](Cc1ccccc1)NC(=O)[C@@H](N)CO)C(C)C)[C@@H](C)O)C(=O)N[C@@H](CCCCN)C(=O)N[C@@H](CCCCN)C(=O)N[C@H](C(=O)N[C@@H](CO)C(=O)N[C@@H](Cc1ccccc1)C(=O)N[C@@H](CCC(N)=O)C(=O)N[C@@H](CCCNC(=N)N)C(=O)N[C@@H](C)C(=O)N[C@@H](CCCCN)C(=O)N[C@@H](CO)C(=O)O)[C@@H](C)O (H-SFRNAVGTGMKKTSFQRAKS-OH)

Emax [1]: 164%
EC50 (Neuropeptide S receptor): 23.4 nM
SMILES: CSCC[C@H](NC(=O)[C@H](C)NC(=O)[C@@H](NC(=O)CNC(=O)[C@@H](NC(=O)CNC(=O)[C@H](CC(N)=O)NC(=O)[C@H](CCCNC(=N)N)NC(=O)[C@H](Cc1ccccc1)NC(=O)[C@@H](N)CO)C(C)C)[C@@H](C)O)C(=O)N[C@@H](CCCCN)C(=O)N[C@@H](CCCCN)C(=O)N[C@H](C(=O)N[C@@H](CO)C(=O)N[C@@H](Cc1ccccc1)C(=O)N[C@@H](CCC(N)=O)C(=O)N[C@@H](CCCNC(=N)N)C(=O)N[C@@H](C)C(=O)N[C@@H](CCCCN)C(=O)N[C@@H](CO)C(=O)O)[C@@H](C)O

Emax [1]: 164%
EC50 (Neuropeptide S receptor): 23.4 nM
SMILES: CSCC[C@H](NC(=O)CNC(=O)[C@@H](NC(=O)[C@@H](C)NC(=O)[C@@H](NC(=O)CNC(=O)[C@H](CC(N)=O)NC(=O)[C@H](CCCNC(=N)N)NC(=O)[C@H](Cc1ccccc1)NC(=O)[C@@H](N)CO)C(C)C)[C@@H](C)O)C(=O)N[C@@H](CCCCN)C(=O)N[C@@H](CCCCN)C(=O)N[C@H](C(=O)N[C@@H](CO)C(=O)N[C@@H](Cc1ccccc1)C(=O)N[C@@H](CCC(N)=O)C(=O)N[C@@H](CCCNC(=N)N)C(=O)N[C@@H](C)C(=O)N[C@@H](CCCCN)C(=O)N[C@@H](CO)C(=O)O)[C@@H](C)O

Emax [1]: 175%
EC50 (Neuropeptide S receptor): 9.12 nM
SMILES: CSCC[C@H](NC(=O)CNC(=O)[C@@H](NC(=O)CNC(=O)[C@@H](NC(=O)CNC(=O)[C@H](CC(N)=O)NC(=O)[C@H](CCCNC(=N)N)NC(=O)[C@H](Cc1ccccc1)NC(=O)[C@@H](N)CO)C(C)C)[C@@H](C)O)C(=O)N[C@@H](CCCCN)C(=O)N[C@@H](CCCCN)C(=O)N[C@H](C(=O)N[C@@H](CO)C(=O)N[C@@H](Cc1ccccc1)C(=O)N[C@@H](CCC(N)=O)C(=O)N[C@@H](CCCNC(=N)N)C(=O)N[C@@H](C)C(=O)N[C@@H](CCCCN)C(=O)N[C@@H](CO)C(=O)O)[C@@H](C)O [NEUROPEPTIDE S] (H-SFRNGVGTGMKKTSFQRAKS-OH)

Emax [1]: 191%
EC50 (Neuropeptide S receptor): 15.1 nM
SMILES: CSCC[C@H](NC(=O)[C@H](C)NC(=O)[C@@H](NC(=O)CNC(=O)[C@@H](NC(=O)CNC(=O)[C@H](CC(N)=O)NC(=O)[C@H](CCCNC(=N)N)NC(=O)[C@H](Cc1ccccc1)NC(=O)[C@@H](N)CO)C(C)C)[C@@H](C)O)C(=O)N[C@@H](CCCCN)C(=O)N[C@@H](CCCCN)C(=O)N[C@@H](C)C(=O)N[C@@H](CO)C(=O)N[C@@H](Cc1ccccc1)C(=O)N[C@@H](CCC(N)=O)C(=O)N[C@@H](CCCNC(=N)N)C(=O)N[C@@H](C)C(=O)N[C@@H](CCCCN)C(=O)N[C@@H](CO)C(=O)O (H-SFRNGVGTAMKKASFQRAKS-OH)

Emax [1]: 190%
EC50 (Neuropeptide S receptor): 10.2 nM
SMILES: CSCC[C@H](NC(=O)C(C)(C)NC(=O)[C@@H](NC(=O)CNC(=O)[C@@H](NC(=O)CNC(=O)[C@H](CC(N)=O)NC(=O)[C@H](CCCNC(=N)N)NC(=O)[C@H](Cc1ccccc1)NC(=O)[C@@H](N)CO)C(C)C)[C@@H](C)O)C(=O)N[C@@H](CCCCN)C(=O)N[C@@H](CCCCN)C(=O)N[C@H](C(=O)N[C@@H](CO)C(=O)N[C@@H](Cc1ccccc1)C(=O)N[C@@H](CCC(N)=O)C(=O)N[C@@H](CCCNC(=N)N)C(=O)N[C@@H](C)C(=O)N[C@@H](CCCCN)C(=O)N[C@@H](CO)C(=O)O)[C@@H](C)O (H-SFRNGVGT[Aib]MKKTSFQRAKS-OH)

Emax [1]: 172%
EC50 (Neuropeptide S receptor): 19.1 nM
SMILES: CSCC[C@H](NC(=O)CNC(=O)[C@@H](NC(=O)CNC(=O)[C@@H](NC(=O)CNC(=O)[C@H](CC(N)=O)NC(=O)[C@H](CCCNC(=N)N)NC(=O)[C@H](Cc1ccccc1)NC(=O)[C@@H](N)CO)C(C)C)[C@@H](C)O)C(=O)N[C@@H](CCCCN)C(=O)N[C@@H](CCCCN)C(=O)N[C@@H](C)C(=O)N[C@@H](CO)C(=O)N[C@@H](Cc1ccccc1)C(=O)N[C@@H](CCC(N)=O)C(=O)N[C@@H](CCCNC(=N)N)C(=O)N[C@@H](C)C(=O)N[C@@H](CCCCN)C(=O)N[C@@H](CO)C(=O)O (H-SFRNGVGTGMKKASFQRAKS-OH)

Emax [1]: 172%
EC50 (Neuropeptide S receptor): 21.4 nM
SMILES: CSCC[C@H](NC(=O)[C@@H](C)NC(=O)[C@@H](NC(=O)CNC(=O)[C@@H](NC(=O)CNC(=O)[C@H](CC(N)=O)NC(=O)[C@H](CCCNC(=N)N)NC(=O)[C@H](Cc1ccccc1)NC(=O)[C@@H](N)CO)C(C)C)[C@@H](C)O)C(=O)N[C@@H](CCCCN)C(=O)N[C@@H](CCCCN)C(=O)N[C@H](C(=O)N[C@@H](CO)C(=O)N[C@@H](Cc1ccccc1)C(=O)N[C@@H](CCC(N)=O)C(=O)N[C@@H](CCCNC(=N)N)C(=O)N[C@@H](C)C(=O)N[C@@H](CCCCN)C(=O)N[C@@H](CO)C(=O)O)[C@@H](C)O

Reference: ChEMBL document CHEMBL1148770, “Conformation-activity relationship of neuropeptide S and some structural mutants: helicity affects their interaction with the receptor” (J Med Chem, 2007)
